Results from ChEMBL document CHEMBL1137451, “Synthesis and evaluation of antifungal properties of a series of the novel 2-amino-5-oxo-4-phenyl-5,6,7,8-tetrahydroquinoline-3-carbonitrile and its analogues” (Bioorg Med Chem, 2007).
Active and inactive are the calls of the source. No cut-off for these calls is given here.

Experiments:
Fusarium oxysporum [1] = test: Antifungal activity against Fusarium oxysporum 1 at 100 ug/disc after 24 hrs by disc diffusion method; type: functional; details: read-out: IZ
Procedure, shortened: (§1)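 Yeast suspensions (C. albicans strains 1, 2) and mycelial suspensions (F. oxysporum strains 1, 2; Mucor sp.) spread on YPG (0.3% yeast extract, 0.5% peptone, 1% glucose) or PDA agar. Compound applied on filter-paper discs at the stated amount; 28 °C, 24 h. Read-out is inhibition zone diameter. Controls: 50% v/v DMSO vehicle, cycloheximide, amphotericin B.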

Candida albicans [2] = test: Antifungal activity against Candida albicans 2 at 60 ug/disc after 24 hrs by disc diffusion method; type: functional; details: for zone of inhibition at 60 µg/disc: read-out: IZ; procedure, shortened: as §1
Mucor [3] = test: Antifungal activity against Mucor at 40 ug/disc after 24 hrs by disc diffusion method; type: functional; procedure, shortened: as §1
Candida albicans [4] = test: Antifungal activity against Candida albicans 2 after 24 hrs by disc diffusion method; type: functional
Procedure, shortened: (§2)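 Disc diffusion on Candida albicans strains 1 and 2 (yeast suspension), Fusarium oxysporum strains 1 and 2 and Mucor sp. (mycelial suspension), spread on YPG or PDA agar. Compound at graded amounts per filter-paper disc, 28 °C for 24 h. MIC taken as the lowest amount giving a 2 mm inhibition zone. Controls: 50% v/v DMSO vehicle, cycloheximide, amphotericin B.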

Candida albicans [5] = test: Antifungal activity against Candida albicans 2 at 100 ug/disc after 24 hrs by disc diffusion method; type: functional; details: read-out: IZ; procedure, shortened: as §1
Fusarium oxysporum [6] = test: Antifungal activity against Fusarium oxysporum 2 at 40 ug/disc after 24 hrs by disc diffusion method; type: functional; details: for zone of inhibition at 40 µg/disc: read-out: IZ; procedure, shortened: as §1
Fusarium oxysporum [7] = test: Antifungal activity against Fusarium oxysporum 1 at 60 ug/disc after 24 hrs by disc diffusion method; type: functional; details: for zone of inhibition at 60 µg/disc: read-out: IZ; procedure, shortened: as §1
Candida albicans [8] = test: Antifungal activity against Candida albicans 1 at 60 ug/disc after 24 hrs by disc diffusion method; type: functional; details: for zone of inhibition at 60 µg/disc: read-out: IZ; procedure, shortened: as §1
Candida albicans [9] = test: Antifungal activity against Candida albicans 1 after 24 hrs by disc diffusion method; type: functional; procedure, shortened: as §2
Mucor [10] = test: Antifungal activity against Mucor at 100 ug/disc after 24 hrs by disc diffusion method; type: functional; procedure, shortened: as §1
Fusarium oxysporum [11] = test: Antifungal activity against Fusarium oxysporum 1 at 40 ug/disc after 24 hrs by disc diffusion method; type: functional; details: for zone of inhibition at 40 µg/disc: read-out: IZ; procedure, shortened: as §1
Fusarium oxysporum [12] = test: Antifungal activity against Fusarium oxysporum 1 after 24 hrs by disc diffusion method; type: functional; procedure, shortened: as §2
Candida albicans [13] = test: Antifungal activity against Candida albicans 2 at 40 ug/disc after 24 hrs by disc diffusion method; type: functional; details: for zone of inhibition at 40 µg/disc: read-out: IZ; procedure, shortened: as §1
Benjaminiella poitrasii [14] = test: Inhibition of Benjaminiella poitrasii chitin synthase at 4 ug/mL
Procedure, shortened: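 Chitin synthase from Benjaminiella poitrasii measured with and without compound at 4 µg/ml, using a non-radioactive chitin synthase assay. Nikkomycin Z used as reference.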

Mucor [15] = test: Antifungal activity against Mucor at 60 ug/disc after 24 hrs by disc diffusion method; type: functional; procedure, shortened: as §1
Candida albicans [16] = test: Antifungal activity against Candida albicans 1 at 40 ug/disc after 24 hrs by disc diffusion method; type: functional; details: for zone of inhibition at 40 µg/disc: read-out: IZ; procedure, shortened: as §1
Benjaminiella poitrasii [17] = test: Inhibition of yeast hypha transition at 20 ug/mL after 4 hrs
Fusarium oxysporum [18] = test: Antifungal activity against Fusarium oxysporum 2 at 100 ug/disc after 24 hrs by disc diffusion method; type: functional; details: read-out: IZ; procedure, shortened: as §1
Fusarium oxysporum [19] = test: Antifungal activity against Fusarium oxysporum 2 at 60 ug/disc after 24 hrs by disc diffusion method; type: functional; details: for zone of inhibition at 60 µg/disc: read-out: IZ; procedure, shortened: as §1
Candida albicans [20] = test: Antifungal activity against Candida albicans 1 at 100 ug/disc after 24 hrs by disc diffusion method; type: functional; details: read-out: IZ; procedure, shortened: as §1
Fusarium oxysporum [21] = test: Antifungal activity against Fusarium oxysporum 2 after 24 hrs by disc diffusion method; type: functional; procedure, shortened: as §2

Row | Structure (SMILES) | zone of inhibition at 100 µg/disc (Fusarium oxysporum [1]) [mm] | zone of inhibition at 60 µg/disc (Candida albicans [2]) [mm] | Activity (Mucor [3]) | MIC (Candida albicans [4]) [µg/disc] | zone of inhibition at 100 µg/disc (Candida albicans [5]) [mm] | zone of inhibition at 60 µg/disc (Fusarium oxysporum [7]) [mm] | zone of inhibition at 60 µg/disc (Candida albicans [8]) [mm] | MIC (Candida albicans [9]) [µg/disc] | Activity (Mucor [10]) | MIC (Fusarium oxysporum [12]) [µg/disc] | Activity (Candida albicans [13]) | inhibition (Benjaminiella poitrasii [14]) [%] | Activity (Mucor [15]) | Activity (Candida albicans [16]) | inhibition at 20 µg/mL (Benjaminiella poitrasii [17]) [%] | zone of inhibition at 100 µg/disc (Fusarium oxysporum [18]) [mm] | zone of inhibition at 60 µg/disc (Fusarium oxysporum [19]) [mm] | zone of inhibition at 100 µg/disc (Candida albicans [20]) [mm] | MIC (Fusarium oxysporum [21]) [µg/disc] | zone of inhibition at 40 µg/disc (Fusarium oxysporum [6]) [mm] | other results
1 | N#Cc1c(N)nc2c(c1-c1ccc([N+](=O)[O-])cc1)C(=O)CCC2 | 3 | 3 | inactive | 60 | 5 | 2 | 3 | 60 | inactive | 60 | inactive | 61 | inactive | inactive | 95 | 3 | 2 | 5 | 60 |  | Activity (Fusarium oxysporum [6]): inactive; Activity (Fusarium oxysporum [11]): inactive
2 | COc1ccc(-c2c(C#N)c(N)nc3c2C(=O)CCC3)cc1 | 6 | 3 | inactive | 60 | 4 |  | 3 | 60 | inactive | 100 | inactive | 81 | inactive | inactive | 95 | 6 |  | 4 | 100 | 3 | Activity (Fusarium oxysporum [7]): inactive; Activity (Fusarium oxysporum [11]): inactive; Activity (Fusarium oxysporum [19]): inactive
3 | N#Cc1c(N)nc2c(c1-c1ccccc1)C(=O)CCC2 | 6 | 2 | inactive | 60 | 6 | 3 | 2 | 60 | inactive | 60 | inactive | 66 | inactive | inactive | 90 | 6 | 3 | 6 | 60 | 3 | Activity (Fusarium oxysporum [11]): inactive
4 | CC(=O)Nc1nc2c(c(-c3ccc(C)cc3)c1C#N)C(=O)CCC2 | 5 | 3 | inactive | 60 | 7 | 3 | 3 | 60 | inactive | 60 | inactive | 66 | inactive | inactive | 90 | 5 | 3 | 7 | 60 |  | Activity (Fusarium oxysporum [6]): inactive; Activity (Fusarium oxysporum [11]): inactive
5 | Cc1ccc(-c2c(C(N)=O)c(N)nc3c2C(=O)CCC3)cc1 | 4 | 2 | inactive | 60 | 4 |  | 2 | 60 | inactive | 100 | inactive | 66 | inactive | inactive | 95 | 4 | 2 | 4 | 100 |  | Activity (Fusarium oxysporum [6]): inactive; Activity (Fusarium oxysporum [7]): inactive; Activity (Fusarium oxysporum [11]): inactive
6 | C[C@@H]1C[C@@H]([C@H](O)CC2CC(=O)NC(=O)C2)C(=O)[C@@H](C)C1 [CYCLOHEXIMIDE] | 7 | 4 | inactive | 40 | 7 | 5 | 4 | 40 | inactive | 20 |  |  | inactive |  |  | 7 | 5 | 7 | 20 | 3 | zone of inhibition at 40 µg/disc (Fusarium oxysporum [11]): 3 mm; zone of inhibition at 40 µg/disc (Candida albicans [13]): 2 mm; zone of inhibition at 40 µg/disc (Candida albicans [16]): 2 mm
7 | N#Cc1c(N)nc2c(c1-c1cccc(N3C(=O)C=CC3=O)c1)C(=O)CCC2 | 7 | 5 | inactive | 40 | 7 | 3 | 5 | 40 | inactive | 40 |  | 91 | inactive |  | 95 | 7 | 3 | 7 | 40 | 3 | zone of inhibition at 40 µg/disc (Fusarium oxysporum [11]): 3 mm; zone of inhibition at 40 µg/disc (Candida albicans [13]): 3 mm; zone of inhibition at 40 µg/disc (Candida albicans [16]): 3 mm
8 | N#Cc1c(N)nc2c(c1-c1cccc(NC(=O)CCN3CCOCC3)c1)C(=O)CCC2 | 5 | 2 | inactive | 40 | 7 | 3 | 2 | 40 | inactive | 40 |  | 61 | inactive |  | 95 | 5 | 3 | 7 | 40 | 2 | zone of inhibition at 40 µg/disc (Fusarium oxysporum [11]): 2 mm; zone of inhibition at 40 µg/disc (Candida albicans [13]): 2 mm; zone of inhibition at 40 µg/disc (Candida albicans [16]): 2 mm
9 | COc1cc(-c2c(C#N)c(N)nc3c2C(=O)CCC3)cc(OC)c1OC | 4 |  | inactive | 100 | 7 | 2 |  | 100 | inactive | 20 | inactive | 81 | inactive | inactive | 95 | 4 | 2 | 7 | 20 | 2 | Activity (Candida albicans [2]): inactive; Activity (Candida albicans [8]): inactive; zone of inhibition at 40 µg/disc (Fusarium oxysporum [11]): 2 mm
